Assay outcomes as filed in PubChem.
Compounds with a hit are over-represented: about 1.9% of the library has one in this group of screens.
ADAM17 inh = ADAM17 inhibitors, primary screen, biochemical, QFRET | hit rate 0.83% among 370,000 | recombinant ADAM17, EDANS/DABCYL FRET peptide cleavage | inhibition, % at 6.95 µM;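 active means inhibition above the mean of compounds lying between control limits plus 3 SD, set per campaign, cut at about 8.5% in these data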;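 further: 0% = DMSO-only wells as the low control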
Target sequence (P78536 215-824 limits assumed): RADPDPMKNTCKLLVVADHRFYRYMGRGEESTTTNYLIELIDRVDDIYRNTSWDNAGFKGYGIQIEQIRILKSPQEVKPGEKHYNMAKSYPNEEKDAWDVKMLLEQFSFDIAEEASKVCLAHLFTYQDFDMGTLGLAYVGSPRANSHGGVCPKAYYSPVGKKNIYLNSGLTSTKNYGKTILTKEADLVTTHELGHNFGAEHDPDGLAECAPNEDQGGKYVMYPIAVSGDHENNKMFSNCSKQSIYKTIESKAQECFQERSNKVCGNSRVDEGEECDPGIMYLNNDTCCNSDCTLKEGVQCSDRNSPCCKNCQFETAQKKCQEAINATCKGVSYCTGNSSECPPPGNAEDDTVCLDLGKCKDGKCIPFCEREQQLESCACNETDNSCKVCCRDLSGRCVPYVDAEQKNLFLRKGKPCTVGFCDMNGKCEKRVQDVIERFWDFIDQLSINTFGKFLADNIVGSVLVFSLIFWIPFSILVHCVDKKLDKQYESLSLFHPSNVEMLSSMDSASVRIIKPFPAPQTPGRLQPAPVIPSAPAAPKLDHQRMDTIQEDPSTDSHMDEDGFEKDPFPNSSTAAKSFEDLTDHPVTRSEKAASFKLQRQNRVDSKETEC
ADAM10 inh = human ADAM10 inhibitors, primary screen, biochemical, QFRET, HTS | hit rate 0.62% among 370,000 | recombinant ADAM10, EDANS/DABCYL FRET peptide cleavage, 3 h | AID 720582, 2013 | Disintegrin and metalloproteinase domain-containing protein 10 (Homo sapiens), O14672 | inhibition, % at 7 µM;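 active means inhibition above a per-campaign cutoff equal to the mean of compounds falling between control-based bounds plus 3 SD, cut at about 20% in these data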;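 further: 0% = DMSO wells while the 100% control is not disclosed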
SENP1 inh = human SENP1 catalytic domain inhibitors, primary screen, biochemical, FRET, uHTS | hit rate 0.21% among 360,000 | Sentrin-specific protease 1 (Homo sapiens), Q9P0U3 | recombinant SENP1 catalytic domain, CyPet-SUMO1-YPet FRET cleavage | inhibition, % at 10 µM | AID 624204, 2012;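 active means inhibition at least 30% at 10 µM, raw YFP signal under a set limit, fluorescence ratio 0.5 to 1.5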;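 further: 0% = enzyme with DMSO and 100% = no enzyme wells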
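Test system: human SENP1 catalytic domain; medium: Tris pH 8 buffer plus EDTA, NaCl, BME, BSA, NP40, catalase; incubation: 50 min reaction at room temperature; technique: FRET, CFP and YFP emission; controls: no-enzyme low control and enzyme-plus-DMSO high control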
FAS TE block = FAS thioesterase domain inhibitors, primary screen, biochemical, fluorescence intensity, uHTS; recombinant FAS-TE, OMFH fluorogenic substrate, fluorescence endpoint; Fatty acid synthase (Homo sapiens), P49327; hit rate 0.67% among 360,000; inhibition, % at 15 µM; AID 602261, 2012;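 active means compounds whose normalised, plate-corrected inhibition of enzyme fluorescence in the single-dose primary screen is 50% or more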;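 further: 0% = DMSO with enzyme and 100% = substrate without enzyme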
ADAM10 ctr = ADAM10 inhibitors, counter-screen for ADAM17 exosite inhibitor project, biochemical, FRET, human ADAM10 | shares compounds with ADAM17 inh | inhibition, % at 6.95 µM | recombinant ADAM10, EDANS/DABCYL FRET peptide cleavage, 3 h | hit rate 47% among 2,900 | AID 743256, 2014;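 active means mean inhibition over the triplicate runs exceeds the activity threshold set in the earlier primary screen, cut at about 20% in these data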;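 further: 0% = DMSO wells and 100% = marimastat wells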
ADAM17 confirm = ADAM17 inhibitors, hit retest, confirmation, biochemical, QFRET peptide cleavage; AID 743257, 2014; inhibition, % at 6.95 µM; shares compounds with ADAM17 inh; hit rate 65% among 2,900; recombinant ADAM17, EDANS/DABCYL QFRET peptide cleavage;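 active means mean inhibition across replicates above the hit cutoff set in the primary screen, cut at about 8.5% in these data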;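 further: 0% = DMSO wells and 100% = marimastat wells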
* hit, by the source's call; . = no result given.

SMILES	ADAM17 inh	ADAM10 inh	SENP1 inh	FAS TE block	ADAM10 ctr	ADAM17 confirm
COc1cc(C(C(=O)NC2CCCCC2)N(C(=O)Cc2c[nH]c3ccccc23)c2ccccc2C)cc(OC)c1OC (configuration not stated)	9.5*	20	1	6	28*	16*
COc1cccc(CNC(=O)C2CCCN(S(=O)(=O)c3c(C)noc3/C=C/N(C)C)C2)c1 (configuration not stated)	8.9*	17	2	4	12	7
COC(=O)[C@]12CCCCC=C1N(Cc1ccc3c(c1)OCO3)C(=O)[C@H](CC(=O)NCc1cccc3ccccc13)C2	8.9*	19	-1	.	33*	22*
CCC(C(=O)O)N1C(=O)/C(=C/c2cccn2C)SC1=S (configuration not stated)	8.8*	19	-40	-12	17	12*
OC(c1ccccc1)(c1ccccc1)C1CCN(CCCOc2cccc(C(F)(F)F)c2)CC1	9.9*	13	.	.	27*	19*
O=[N+]([O-])c1ccc(CN2CC(N3CCCC3)CS2(=O)=O)cc1 (configuration not stated)	2	0	1	-6	.	.
CCCCN1C[C@@H](COCc2ccccc2)Oc2cc(F)ccc2S1(=O)=O	0	2	.	.	.	.
CCc1ccc(C(=O)Nc2cc(S(=O)(=O)N3CCOCC3)ccc2N2CCOCC2)cc1	9.1*	6	2	15	-4	3
CCOC(=O)[C@@H](CCc1ccccc1)N[C@@H](C)C(=O)N1CCC[C@H]1C(=O)O	0	1	.	.	.	.
CCOC(=O)CN1CCC(c2cc(-c3ccc(Cl)cc3)n[nH]2)CC1	-5	4	0	1	.	.
C[C@@H]1COc2cc(Br)ccc2S(=O)(=O)N1Cc1cn(Cc2ccc(Cl)cc2)nn1	-1	1	.	.	.	.
COC(=O)C1CN(Cc2ccc(OC)cc2)CCS(=O)(=O)N1Cc1ccc(C(F)(F)F)cc1 (configuration not stated)	5	14	.	.	.	.
CN(C(=O)c1cccc(NC(=O)Cc2ccc(NC(=O)C3CCN(C(=O)C4CCCC4)CC3)cc2)c1)C1CCCC1	0	-9	4	0	.	.
CCOc1ccc(Oc2ccc(NS(=O)(=O)c3cc(C(=O)O)ccc3Cl)cc2)cc1	14*	-1	-1	-6	5	11*
O=C1NC2(CCCC2)N=C1c1ccc(Cl)cc1	9.6*	15	1	-8	12	5
Cc1ccc(NC(=O)Cn2nc(C)c([N+](=O)[O-])c2C)cc1Cl	3	3	0	19	.	.
COc1ccc(/C=C2/SC(=S)N(CC(=O)O)C2=O)cc1OCc1ccc(Cl)cc1	-3	1	-30	-77	.	.
CCOc1ccc2nc(NC(=O)C3CCN(S(=O)(=O)c4cnc[nH]4)CC3)sc2c1	8.7*	-2	-1	-15	4	7
COc1ccc(C(=O)C[n+]2ccc3c(c2)nc(Cc2ccccc2)n3C)cc1	-3	-6	.	.	.	.
Fc1ccc(-c2cc3nc4c(c(N5CCOCC5)n3n2)CCCC4)cc1	-8	-7	0	21	.	.
Cc1cc(C)c(S(=O)(=O)Nc2ccc3c4c(cccc24)CC3)c(C)c1	9.3*	14	-79	23	17	12*
CC(C)(C)c1ccc(C(=O)c2c[nH]c(C(=O)NCC3CCCO3)c2)cc1 (configuration not stated)	-2	3	-2	9	.	.
COc1cccc(CN(C)C(=O)c2ccc(OCC(=O)Nc3cccc(C(F)(F)F)c3)c(OC)c2)c1	8.8*	16	1	18	26*	15*
CCOc1ccccc1OCC(=O)Nc1cccc(S(=O)(=O)N2CCCCCC2)c1	0	13	1	19	.	.
O=C(c1ccc(CS(=O)Cc2ccccc2Cl)o1)N1CCN(c2cccc(Cl)c2)CC1 (configuration not stated)	15*	12	1	12	18	9.0*
SMILES	ADAM17 inh	ADAM10 inh	SENP1 inh	FAS TE block	ADAM10 ctr	ADAM17 confirm
O=C(CSc1nnc(CNc2ccc(F)cc2)o1)N1CCN(C(=O)c2ccco2)CC1	-2	-1	2	-6	.	.
C=CC[C@H](CC(=O)N[C@H](CO)Cc1ccccc1)C(=O)N[C@H](COC(=O)[C@@H](CC=C)CC(=O)OC(C)(C)C)Cc1c[nH]c2ccccc12	14*	16	1	0	27*	15*
Cc1ccccc1N1C(=O)CSC1=C(C#N)C#N	3	10	-9	-1	.	.
Cc1ccc(NC(=O)COc2ccc(Br)cc2CO)cc1	9.3*	9	0	7	-6	0
COc1ccccc1OCCC(=O)Nc1cccc(S(=O)(=O)N2CCCCC2)c1	-3	-7	3	4	.	.
CC(C)CNC(=O)OCc1cn(Cc2cc(F)cc(F)c2)nn1	-2	-4	.	.	.	.
COc1ccc(C(=O)COC(=O)C(CCCCN2C(=O)C3C4C=CC(C4)C3C2=O)N2C(=O)C3C4C=CC(C4)C3C2=O)cc1 (configuration not stated)	9.3*	8	-1	22	-3	5
CN(C(=O)c1cn(C)c2ccccc12)c1ccc(Oc2cccnc2)cc1	-4	-10	.	.	.	.
CC1=C(C(=O)Nc2ccccc2)C(c2cccc([N+](=O)[O-])c2)Nc2nc3ccccc3n21 (configuration not stated)	8.8*	11	1	0	-2	1
CCC(C)NS(=O)(=O)c1ccc(S(=O)(=O)N(CC(=O)Nc2ccccc2)Cc2ccco2)cc1 (configuration not stated)	8.9*	10	-4	15	20*	11*
Cc1ccc(NC(=O)Cc2ccc(F)cc2)c(S(=O)(=O)N2CCOCC2)c1	-2	-4	.	.	.	.
COC(CNC(=O)[C@H](Cc1c[nH]c2ccccc12)NC1(C(=O)NC(c2ccccc2)c2ccccc2)CCCCC1)OC	3	7	.	.	.	.
COc1ccc(NC(=O)c2cc(-c3cc(Cl)ccc3C)n[nH]2)c(OC)c1	9.9*	16	1	18	23*	11*
CCOC(=O)C1=C(C(=O)OCC)C2N(Cc3ccc(C(F)(F)F)cc3)c3ccccc3[C@@]23C[C@@H](C(=O)OC)N(S(=O)(=O)c2ccc(OC)cc2)C3=N1 (some centres not stated)	2	1	.	.	.	.
Cc1ccc(COC[C@H](CC(C)C)N2CCN(C(=O)c3cccc(C(F)(F)F)c3)CCC2=O)cc1	3	-2	0	19	.	.
COc1ccccc1CCn1cnc(-c2ccc(F)cc2F)c1CC(C)C	10*	12	.	.	29*	14*
COc1cc(C(=O)NC(=S)NNC(=O)c2cnccn2)cc(OC)c1OC	11*	9	-5	-10	4	3
